Experimental data taken from ChEMBL document CHEMBL4251668, “Herbicidins from Streptomyces sp. CB01388 Showing Anti- Cryptosporidium Activity” (J Nat Prod, 2018).
pEC50: −log10 of the molar value.

Columns and labels:
Cryptosporidium parvum [1] = assay: Antiparasitic activity against Cryptosporidium parvum SPL infected in human HCT8 cells incubated for 48 hrs by FITC/DAPI staining based fluorescence assay; assay type: functional, organism-based; settings: HCT-8, 48 h
Method in brief: (§1)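 HCT-8 cells seeded at 2750 cells/well and dosed 24 h later with pure compounds (11-point 1:3 serial dilution, final top 25 μM), then infected with excysted oocysts at 3125 oocysts/well. Incubated 48 h at 37 °C, 5% CO2, then fixed in 4% paraformaldehyde. Parasites stained with FITC-Vicia villosa lectin and host nuclei with DAPI, imaged at 10×. Parasite spot counts and host nuclei counts taken relative to DMSO-treated wells.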

HCT-8 = assay: Cytotoxicity against human HCT8 cells; assay type: cell-based; method in brief: as §1
Cryptosporidium parvum [2] = assay: Antiparasitic activity against Cryptosporidium parvum BGF infected in human HCT8 cells incubated for 48 hrs by FITC/DAPI staining based fluorescence assay; assay type: functional, organism-based; settings: HCT-8, 48 h; method in brief: as §1
[3] = Cytotoxicity against human HEK293T cells assessed as decrease in cell viability after 72 hrs by CellTiter-Glo reagent based luminescence assay; set-up: species or system HEK-293T
Method in brief: (§2)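 Compounds prespotted as a 1:3 dilution series, top 40 μM. Cells seeded at 375 cells/well for HEK293T and 700 cells/well for HepG2, then incubated 72 h at 37 °C, 5% CO2. Viability read as CellTiter-Glo luminescence, normalized to DMSO- and puromycin-treated wells. CC50 obtained from a four-parameter nonlinear regression fit.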

[4] = Cytotoxicity against human HepG2 cells assessed as decrease in cell viability after 72 hrs by CellTiter-Glo reagent based luminescence assay; method in brief: as §2

C/C=C(\CO)C(=O)O[C@@H]1[C@@H](C(=O)OC)O[C@@H]2C[C@H]3O[C@@H](n4cnc5c(N)ncnc54)[C@H](OC)[C@H]3O[C@@]2(O)[C@@H]1O
pEC50 (Cryptosporidium parvum [1]): 6.77 | pEC50 (HCT-8): 6.74 to 6.85 | pEC50 (Cryptosporidium parvum [2]): 6.82 | CC50 at 72 h [3]: > 40 µM | CC50 at 72 h [4]: 24 µM

COc1ccc(C[C@H](N)C(=O)N[C@H]2[C@@H](O)[C@H](n3cnc4c(N(C)C)ncnc43)O[C@@H]2CO)cc1 [PUROMYCIN]
pEC50 (Cryptosporidium parvum [1]): 6.22 | pEC50 (HCT-8): 5.15 to 5.21 | pEC50 (Cryptosporidium parvum [2]): 6.26 | CC50 at 72 h [3]: 0.42 µM | CC50 at 72 h [4]: 0.83 µM

C/C=C(\CO)C(=O)O[C@H]1[C@H](O)[C@@H](C(=O)OC)O[C@@H]2C[C@H]3O[C@@H](n4cnc5c(N)ncnc54)[C@H](OC)[C@H]3O[C@]21O
pEC50 (Cryptosporidium parvum [1]): 4.80 | pEC50 (HCT-8): < 4.60 | pEC50 (Cryptosporidium parvum [2]): 4.68 | CC50 at 72 h [3]: > 40 µM | CC50 at 72 h [4]: > 40 µM

COC(=O)[C@H]1O[C@@H]2C[C@H]3O[C@@H](n4cnc5c(N)ncnc54)[C@H](OC)[C@H]3O[C@@]2(O)[C@H](O)[C@@H]1O
pEC50 (Cryptosporidium parvum [1]): < 4.60 | pEC50 (HCT-8): < 4.60 | pEC50 (Cryptosporidium parvum [2]): < 4.60 | CC50 at 72 h [3]: > 40 µM | CC50 at 72 h [4]: > 40 µM

COC(=O)[C@H]1O[C@@H]2C[C@H]3O[C@@H](n4cnc5c(N)ncnc54)[C@H](OC)[C@H]3O[C@@]2(O)[C@@H](O)[C@@H]1O
pEC50 (Cryptosporidium parvum [1]): 4.96 | pEC50 (HCT-8): < 4.60 | pEC50 (Cryptosporidium parvum [2]): 5.06 | CC50 at 72 h [3]: > 40 µM | CC50 at 72 h [4]: > 40 µM

C/C=C(\C)C(=O)O[C@H]1[C@H](O)[C@@H](C(=O)OC)O[C@@H]2C[C@H]3O[C@@H](n4cnc5c(N)ncnc54)[C@H](O)[C@H]3O[C@]21O
pEC50 (Cryptosporidium parvum [1]): 5.57 | pEC50 (HCT-8): < 4.60 | pEC50 (Cryptosporidium parvum [2]): 5.55 | CC50 at 72 h [3]: > 40 µM | CC50 at 72 h [4]: > 40 µM

O=c1[nH]c(=O)n([C@H]2C[C@H](O)[C@@H](CO)O2)cc1F [FLOXURIDINE]
pEC50 (Cryptosporidium parvum [1]): 8.30 | pEC50 (HCT-8): 7.42 to 7.82 | pEC50 (Cryptosporidium parvum [2]): 8.02 | CC50 at 72 h [3]: 0.0084 µM | CC50 at 72 h [4]: 0.0076 µM

CC(=O)Oc1ccccc1C(=O)Nc1ncc([N+](=O)[O-])s1 [NITAZOXANIDE]
pEC50 (Cryptosporidium parvum [1]): 5.64 | pEC50 (HCT-8): < 4.60 | pEC50 (Cryptosporidium parvum [2]): 5.54 | CC50 at 72 h [3]: > 40 µM | CC50 at 72 h [4]: > 40 µM

COC(=O)[C@H]1O[C@@H]2C[C@H]3O[C@@H](n4cnc5c(N)ncnc54)[C@H](O)[C@H]3O[C@@]2(O)[C@@H](O)[C@@H]1O
pEC50 (Cryptosporidium parvum [1]): 4.62 | pEC50 (HCT-8): < 4.60 | pEC50 (Cryptosporidium parvum [2]): 4.74 | CC50 at 72 h [3]: > 40 µM | CC50 at 72 h [4]: > 40 µM
